Laboratory results: ChEMBL document CHEMBL1811832, “Transformation of isosteviol lactam by fungi and the suppressive effects of its transformed products on LPS-induced iNOS expression in macrophages” (2011)

System: RAW264.7
Assay: Antiinflammatory activity against mouse RAW264.7 cells assessed as inhibition of LPS-induced iNOS mRNA expression at 10 uM after 24 hrs by RT-PCR relative to control
Assay type: functional
Procedure, shortened: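 Murine RAW 264.7 macrophages stimulated with LPS 100 ng/mL for 4 h, then treated with compound at 10 μM for 24 h with LPS still present; dexamethasone as reference. Total RNA extracted with TRIzol, oligo(dT)-primed cDNA, real-time PCR (50 cycles, dissociation-curve check). iNOS mRNA expressed as fold relative to LPS-only cells; mean ± SEM, n = 3, paired two-tailed t-test.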

Compared with `C[C@@]12CC[C@H]3[C@]4(C)CCC[C@@](C)(C(=O)O)[C@H]4C[C@H](O)[C@]3(CC(=O)N1)C2`, `C[C@@]12CCC[C@@](C)(C(=O)O)[C@H]1CC[C@]13CC(=O)N[C@](C)(C1)[C@@H](O)C[C@H]32` is lower in “fold change (FC)” value: 0.61 for the first, 0.13 for the second.

Going from `CC1=C[C@@]2(CC#N)CC[C@H]3[C@@](C)(CCC[C@@]3(C)C(=O)O)[C@@H]2CC1` to `CC1=C[C@@]2(CC#N)CC[C@H]3[C@](C)([C@@H]2CC1)[C@@H](O)CC[C@@]3(C)C(=O)O`, the “fold change (FC)” value falls from 0.48 to 0.43.

Compared with `C[C@]12CC[C@H]3[C@]4(C)CCC[C@@](C)(C(=O)O)[C@H]4CC[C@@]3(C1)[C@H](Cl)C(=O)N2`, `C[C@@]12CC[C@@H]3[C@@](CC[C@H]4[C@@]3(C)CCC[C@@]4(C)C(=O)O)(CC(=O)N1)C2` [ISOSTEVIOL LACTAM] is lower in “fold change (FC)” value: 0.85 for the first, 0.15 for the second.

Compared with `C[C@@H]1C[C@H]2[C@@H]3CCC4=CC(=O)C=C[C@]4(C)[C@@]3(F)[C@@H](O)C[C@]2(C)[C@@]1(O)C(=O)CO` [DEXAMETHASONE], `CC1=C[C@@]2(CC#N)[C@@H](O)C[C@H]3[C@@](C)(CCC[C@@]3(C)C(=O)O)[C@@H]2CC1` is lower in “fold change (FC)” value: 0.16 for the first, 0.12 for the second.

First: C[C@@]12CC[C@@H]3[C@@](CC[C@H]4[C@@]3(C)CCC[C@@]4(C)C(=O)O)(CC1=O)C2 [ISOSTEVIOL]
Second: C[C@@]12CC[C@@H]3[C@@](CC[C@H]4[C@@]3(C)CCC[C@@]4(C)C(=O)O)(C/C1=N\O)C2 [ISOSTEVIOL OXIME]
The “fold change (FC)” value of the first is higher: 0.29 for the first, 0.15 for the second.

First: CCO[C@@H]1C[C@@H]2[C@@](CC#N)(C=C1C)CC[C@H]1[C@@]2(C)CCC[C@@]1(C)C(=O)O
Second: CO[C@H]1C[C@@H]2[C@@](CC#N)(C=C1C)CC[C@H]1[C@@]2(C)CCC[C@@]1(C)C(=O)O
The “fold change (FC)” value of the first is higher: 0.21 for the first, 0.2 for the second.

Going from `CC1=CC[C@@H]2[C@](CC#N)(CC[C@H]3[C@@]2(C)CCC[C@@]3(C)C(=O)OCCO)C1` to `CC1=CC[C@@H]2[C@](CC#N)(CC[C@H]3[C@@]2(C)CCC[C@@]3(C)C(=O)O)C1`, the “fold change (FC)” value rises from 0.5 to 0.63.

`C=C1C[C@@]2(CC#N)CC[C@H]3[C@@](C)(CCC[C@@]3(C)C(=O)O)[C@@H]2C[C@H]1Cl` was tested, and the “fold change (FC)” value was 0.3.
